Key:
[1] = target: T1, Glutaminase kidney isoform, mitochondrial (Homo sapiens) (UniProt O94925); assay: Inhibition of human GLS1 at 10 uM relative to control
T1 sequence (whole entry): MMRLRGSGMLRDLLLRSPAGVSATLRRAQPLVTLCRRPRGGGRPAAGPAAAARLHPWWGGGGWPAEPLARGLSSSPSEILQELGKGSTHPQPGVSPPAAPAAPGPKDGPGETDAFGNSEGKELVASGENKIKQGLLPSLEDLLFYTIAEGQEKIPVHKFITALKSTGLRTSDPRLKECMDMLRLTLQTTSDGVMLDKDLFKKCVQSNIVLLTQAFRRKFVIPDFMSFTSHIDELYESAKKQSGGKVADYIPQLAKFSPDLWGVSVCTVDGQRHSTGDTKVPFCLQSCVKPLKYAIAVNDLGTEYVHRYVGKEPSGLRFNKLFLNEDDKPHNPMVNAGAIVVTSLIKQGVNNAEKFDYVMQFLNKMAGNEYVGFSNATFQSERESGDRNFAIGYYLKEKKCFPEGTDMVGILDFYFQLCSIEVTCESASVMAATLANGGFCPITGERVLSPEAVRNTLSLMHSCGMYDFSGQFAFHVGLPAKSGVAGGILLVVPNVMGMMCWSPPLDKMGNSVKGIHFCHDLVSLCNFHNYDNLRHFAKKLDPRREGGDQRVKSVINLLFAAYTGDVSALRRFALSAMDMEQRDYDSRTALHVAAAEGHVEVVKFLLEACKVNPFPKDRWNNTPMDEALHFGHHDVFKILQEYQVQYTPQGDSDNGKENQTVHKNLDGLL
Procedure, shortened: (§1)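 Human GLS1 hydrolase activity measured with a commercial GLS1 inhibitor screening kit, following the manufacturer's protocol. Single-point screening was run at 10 μM.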

MDA-MB-231 [2] = assay: Antiproliferative activity against human MDA-MB-231 cells after 24 hrs by MTT assay relative to control; format: functional
Procedure, shortened: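 MDA-MB-231 cells kept in DMEM with 10% FBS at 37°C, 5% CO2. Seeded at 5×10^3 cells/well and left 24 h, then exposed to compounds at 0.078-10 µM for 24 h. 0.1% DMSO served as the vehicle control. MTT added for 4 h, formazan dissolved in DMSO, absorbance read at 570 nm. IC50 derived. Each run in triplicate, repeated at least three times.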

MDA-MB-231 [3] = assay: Antiproliferative activity against human MDA-MB-231 cells after 24 hrs by MTT assay; format: functional, cell-based; conditions: MDA-MB-231, 24 h
[4] = target: T2, Glutaminase kidney isoform, mitochondrial (Homo sapiens, UniProt O94925); assay: Inhibition of human GLS1; procedure, shortened: as §1
T2 sequence (O94925 whole entry): T1 sequence (whole entry)

Row | SMILES | inhibition [1] [%] | inhibition (INH) (MDA-MB-231 [2]) [%] | IC50 (MDA-MB-231 [3]) [µM] | IC50 [4] [µM]
1 | CC(=O)O[C@H]1C=C([C@H](C)[C@H]2CC(C)=C(C)C(=O)O2)[C@@]2(C)CC[C@H]3[C@@H](C[C@H]4O[C@]45[C@@H](OC(=O)CCCC(=O)Nc4ccc(F)cc4)C=CC(=O)[C@]35C)[C@@]12O | < 50 | 95.4 | 0.49 | –
2 | CC(=O)O[C@H]1C=C([C@H](C)[C@H]2CC(C)=C(C)C(=O)O2)[C@@]2(C)CC[C@H]3[C@@H](C[C@H]4O[C@]45[C@@H](OC(=O)CCCC(=O)Nc4nccs4)C=CC(=O)[C@]35C)[C@@]12O | < 50 | 84.8 | 1 | –
3 | COc1ccc(NC(=O)CCCC(=O)O[C@H]2C=CC(=O)[C@]3(C)[C@H]4CC[C@]5(C)C([C@H](C)[C@H]6CC(C)=C(C)C(=O)O6)=C[C@H](OC(C)=O)[C@]5(O)[C@@H]4C[C@H]4O[C@]243)cc1 | 56.3 | 92.9 | 0.44 | –
4 | CC(=O)O[C@H]1C=C([C@H](C)[C@H]2CC(C)=C(C)C(=O)O2)[C@@]2(C)CC[C@H]3[C@@H](C[C@H]4O[C@]45[C@@H](OC(=O)/C=C/C(=O)Nc4ccc(N6CCOCC6)c(F)c4)C=CC(=O)[C@]35C)[C@@]12O | 52.4 | 90.8 | 1.38 | –
5 | CC(=O)O[C@H]1C=C([C@H](C)[C@H]2CC(C)=C(C)C(=O)O2)[C@@]2(C)CC[C@H]3[C@@H](C[C@H]4O[C@]45[C@@H](OC(=O)CCCC(=O)Nc4nncs4)C=CC(=O)[C@]35C)[C@@]12O | < 50 | 71.6 | 2.17 | –
6 | CC(=O)O[C@H]1C=C([C@H](C)[C@H]2CC(C)=C(C)C(=O)O2)[C@@]2(C)CC[C@H]3[C@@H](C[C@H]4O[C@]45[C@@H](OC(=O)/C=C/C(=O)O)C=CC(=O)[C@]35C)[C@@]12O | < 50 | – | > 50 | –
7 | CC(=O)O[C@H]1C=C([C@H](C)[C@H]2CC(C)=C(C)C(=O)O2)[C@@]2(C)CC[C@H]3[C@@H](C[C@H]4O[C@]45[C@@H](OC(=O)CCC(=O)Nc4nccs4)C=CC(=O)[C@]35C)[C@@]12O | < 50 | 79.6 | 2.06 | –
8 | CC(=O)O[C@H]1C=C([C@H](C)[C@H]2CC(C)=C(C)C(=O)O2)[C@@]2(C)CC[C@H]3[C@@H](C[C@H]4O[C@]45[C@@H](OC(=O)CCC(=O)Nc4ccc(N(C)C)cc4)C=CC(=O)[C@]35C)[C@@]12O | < 50 | 83.3 | 1.62 | –
9 | O=C(Cc1ccccc1)Nc1nnc(CCSCCc2nnc(NC(=O)Cc3ccccc3)s2)s1 | – | 68.5 | 9.08 | –
10 | COc1ccc(NC(=O)/C=C/C(=O)O[C@H]2C(Nc3ccc(OC)cc3)CC(=O)[C@]3(C)[C@H]4CC[C@]5(C)C([C@H](C)[C@H]6CC(C)=C(C)C(=O)O6)=C[C@H](OC(C)=O)[C@]5(O)[C@@H]4C[C@H]4O[C@@]423)cc1 (stereo partly specified) | < 50 | 0 | > 50 | –
11 | CC(=O)O[C@H]1C=C([C@H](C)[C@H]2CC(C)=C(C)C(=O)O2)[C@@]2(C)CC[C@H]3[C@@H](C[C@H]4O[C@]45[C@@H](OC(=O)CCC(=O)Nc4nc6ccccc6s4)C=CC(=O)[C@]35C)[C@@]12O | < 50 | 79.5 | 3.5 | –
12 | CC(=O)O[C@H]1C=C([C@H](C)[C@H]2CC(C)=C(C)C(=O)O2)[C@@]2(C)CC[C@H]3[C@@H](C[C@H]4O[C@]45[C@@H](OC(=O)CCCC(=O)O)C=CC(=O)[C@]35C)[C@@]12O | < 50 | – | > 50 | –
13 | CC(=O)O[C@H]1C=C([C@H](C)[C@H]2CC(C)=C(C)C(=O)O2)[C@@]2(C)CC[C@H]3[C@@H](C[C@H]4O[C@]45[C@@H](O)C=CC(=O)[C@]35C)[C@@]12O | 41.4 | 74.7 | 6.34 | 18.2
14 | COc1ccc(NC(=O)CCC(=O)O[C@H]2C=CC(=O)[C@]3(C)[C@H]4CC[C@]5(C)C([C@H](C)[C@H]6CC(C)=C(C)C(=O)O6)=C[C@H](OC(C)=O)[C@]5(O)[C@@H]4C[C@H]4O[C@]243)cc1 | < 50 | 82.9 | 1.02 | –
15 | COc1ccc(NC(=O)/C=C/C(=O)O[C@H]2C=CC(=O)[C@]3(C)[C@H]4CC[C@]5(C)C([C@H](C)[C@H]6CC(C)=C(C)C(=O)O6)=C[C@H](OC(C)=O)[C@]5(O)[C@@H]4C[C@H]4O[C@]243)cc1 | 51.6 | 94.1 | 0.79 | –
16 | CC(=O)O[C@H]1C=C([C@H](C)[C@H]2CC(C)=C(C)C(=O)O2)[C@@]2(C)CC[C@H]3[C@@H](C[C@H]4O[C@]45[C@@H](OC(=O)CCC(=O)Nc4nncs4)C=CC(=O)[C@]35C)[C@@]12O | < 50 | 77.5 | 8.07 | –
17 | CC(=O)O[C@H]1C=C([C@H](C)[C@H]2CC(C)=C(C)C(=O)O2)[C@@]2(C)CC[C@H]3[C@@H](C[C@H]4O[C@]45[C@@H](OC(=O)CCC(=O)Nc4ccc(F)cc4)C=CC(=O)[C@]35C)[C@@]12O | < 50 | 80.4 | 1.87 | –
18 | CC(=O)O[C@H]1C=C([C@H](C)[C@H]2CC(C)=C(C)C(=O)O2)[C@@]2(C)CC[C@H]3[C@@H](C[C@H]4O[C@]45[C@@H](OC(=O)/C=C/C(=O)Nc4ccc(F)cc4)C=CC(=O)[C@]35C)[C@@]12O | < 50 | 88.9 | 1.32 | –
19 | CC(=O)O[C@H]1C=C([C@H](C)[C@H]2CC(C)=C(C)C(=O)O2)[C@@]2(C)CC[C@H]3[C@@H](C[C@H]4O[C@]45[C@@H](OC(=O)/C=C/C(=O)Nc4nccs4)C=CC(=O)[C@]35C)[C@@]12O | < 50 | 88.4 | 1.83 | –
20 | CC(=O)O[C@H]1C=C([C@H](C)[C@H]2CC(C)=C(C)C(=O)O2)[C@@]2(C)CC[C@H]3[C@@H](C[C@H]4O[C@]45[C@@H](OC(=O)CCC(=O)Nc4ccc(N6CCOCC6)c(F)c4)C=CC(=O)[C@]35C)[C@@]12O | 53.5 | 80.9 | 1.66 | –
21 | CC(=O)O[C@H]1C=C([C@H](C)[C@H]2CC(C)=C(C)C(=O)O2)[C@@]2(C)CC[C@H]3[C@@H](C[C@H]4O[C@]45[C@@H](OC(=O)CCCC(=O)Nc4ccc(N(C)C)cc4)C=CC(=O)[C@]35C)[C@@]12O | 51.8 | 92.6 | 1.07 | –
22 | CC(=O)O[C@H]1C=C([C@H](C)[C@H]2CC(C)=C(C)C(=O)O2)[C@@]2(C)CC[C@H]3[C@@H](C[C@H]4O[C@]45[C@@H](OC(=O)/C=C/C(=O)Nc4ccc(N(C)C)cc4)C=CC(=O)[C@]35C)[C@@]12O | < 50 | 72.1 | 1.56 | –
23 | CC(=O)O[C@H]1C=C([C@H](C)[C@H]2CC(C)=C(C)C(=O)O2)[C@@]2(C)CC[C@H]3[C@@H](C[C@H]4O[C@]45[C@@H](OC(=O)CCCC(=O)Nc4nc6ccccc6s4)C=CC(=O)[C@]35C)[C@@]12O | < 50 | 94.1 | 0.67 | –
24 | CC(=O)O[C@H]1C=C([C@H](C)[C@H]2CC(C)=C(C)C(=O)O2)[C@@]2(C)CC[C@H]3[C@@H](C[C@H]4O[C@]45[C@@H](OC(=O)CCCC(=O)Nc4ccc(N6CCOCC6)c(F)c4)C(Nc4ccc(N6CCOCC6)c(F)c4)CC(=O)[C@]35C)[C@@]12O (stereo partly specified) | < 50 | 0 | > 50 | –
25 | CC(=O)O[C@H]1C=C([C@H](C)[C@H]2CC(C)=C(C)C(=O)O2)[C@@]2(C)CC[C@H]3[C@@H](C[C@H]4O[C@]45[C@@H](OC(=O)CCC(=O)O)C=CC(=O)[C@]35C)[C@@]12O | < 50 | – | > 50 | –
26 | CC(=O)O[C@H]1C=C([C@H](C)[C@H]2CC(C)=C(C)C(=O)O2)[C@@]2(C)CC[C@H]3[C@@H](C[C@H]4O[C@]45[C@@H](OC(=O)/C=C/C(=O)Nc4nc6ccccc6s4)C=CC(=O)[C@]35C)[C@@]12O | < 50 | 0 | > 50 | –
27 | COc1ccc(NC(=O)CCCC(=O)O[C@H]2C(Nc3ccc(OC)cc3)CC(=O)[C@]3(C)[C@H]4CC[C@]5(C)C([C@H](C)[C@H]6CC(C)=C(C)C(=O)O6)=C[C@H](OC(C)=O)[C@]5(O)[C@@H]4C[C@H]4O[C@@]423)cc1 (stereo partly specified) | < 50 | 0 | > 50 | –
28 | COc1ccc(NC(=O)CCC(=O)O[C@H]2C(Nc3ccc(OC)cc3)CC(=O)[C@]3(C)[C@H]4CC[C@]5(C)C([C@H](C)[C@H]6CC(C)=C(C)C(=O)O6)=C[C@H](OC(C)=O)[C@]5(O)[C@@H]4C[C@H]4O[C@@]423)cc1 (stereo partly specified) | < 50 | 0 | > 50 | –

Reference: ChEMBL document CHEMBL4811218, “Discovery and optimization of withangulatin A derivatives as novel glutaminase 1 inhibitors for the treatment of triple-negative breast cancer” (Eur J Med Chem, 2021)
